Experimental data reported in ChEMBL document CHEMBL4052823, “Extra Sugar on Vancomycin: New Analogues for Combating Multidrug-Resistant Staphylococcus aureus and Vancomycin-Resistant Enterococci” (J Med Chem, 2018).
Converted amounts (≈) assume the structure as drawn. The source made the active and inactive calls. The rule behind the calls is not given here.

Legend:
HK-2 = experiment: Cytotoxicity against human HK2 cells assessed as decrease in cell viability at 10 to 100 uM after 72 hrs by CCK8 assay; assay type: cell-based; conditions: hk-2, 72 h
Summary of the method: (§1)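 HK-2 and HL-7702 cells were seeded at ~5000 cells/well, incubated overnight, then exposed to compound at final 10, 50 and 100 μM for 72 h. CCK-8 was added for 1.5 h at 37 °C and OD450 read. Viability was OD treated / OD untreated × 100, with triplicates.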

Enterococcus faecium [1] = experiment: Antibacterial activity against glycopeptide-resistant Enterococcus faecium Efm-HS-0847 vanM after 24 hrs by broth microdilution method; assay type: functional; conditions: Efm-HS-0847, 24 h
Summary of the method: (§2)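 Broth microdilution in cation-adjusted Mueller-Hinton II broth. DMSO stocks were diluted in broth and twofold serially from 128 to 0.0625 μg/mL or lower. Each well was inoculated with ~10^5 CFU of exponential-phase bacteria and incubated at 37 °C for 24 h. MIC was the lowest concentration giving complete growth inhibition, read per CLSI. Growth controls contained broth plus DMSO.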

Staphylococcus aureus [2] = experiment: Antibacterial activity against vancomycin/methicillin-susceptible Staphylococcus aureus Newman […] after 24 hrs by broth microdilution method; assay type: functional
Summary of the method: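 Broth microdilution in cation-adjusted Mueller-Hinton II broth. […] Each well received ~10^5 CFU of exponential-phase bacteria and was incubated at 37 °C for 24 h. MIC was taken as the lowest concentration giving complete growth inhibition, interpreted per CLSI.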

Enterococcus faecium [3] = experiment: Antibacterial activity against glycopeptide-resistant Enterococcus faecium Efm-HS-08257 vanM after 24 hrs by broth microdilution method; assay type: functional; conditions: Efm-HS-08257, 24 h; summary of the method: as §2
Enterococcus faecium [4] = experiment: Antibacterial activity against glycopeptide-resistant Enterococcus faecium Efm-HS-06188 vanA after 24 hrs by broth microdilution method; assay type: functional; conditions: Efm-HS-06188, 24 h; summary of the method: as §2
Enterococcus faecium [5] = experiment: Antibacterial activity against glycopeptide-resistant Enterococcus faecium Efm-HS-0649 vanA after 24 hrs by broth microdilution method; assay type: functional; conditions: Efm-HS-0649, 24 h; summary of the method: as §2
L02 = experiment: Cytotoxicity against human HL7702 cells assessed as decrease in cell viability at 10 to 100 uM after 72 hrs by CCK8 assay; assay type: cell-based; conditions: l02, 72 h; summary of the method: as §1
Enterococcus faecium [6] = experiment: Antibacterial activity against glycopeptide-resistant Enterococcus faecium Efm-HS-vb01 vanB after 24 hrs by broth microdilution method; assay type: functional; conditions: Efm-HS-vb01, 24 h; summary of the method: as §2
Staphylococcus aureus [7] = experiment: Antibacterial activity against healthcare-associated methicillin-resistant/vancomycin-intermediate Staphylococcus aureus Mu50 after 24 hrs by broth microdilution method; assay type: functional; conditions: Mu50, 24 h; summary of the method: as §2
Staphylococcus aureus [8] = experiment: Antibacterial activity against healthcare-associated methicillin-resistant/vancomycin-intermediate Staphylococcus aureus Mu50 infected in BALB/c mouse assessed as decrease in liver CFU levels at 7 mg/kg, ip administered twice in 24 hrs interval measured after 5 days; assay type: functional, organism-based
Summary of the method: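 Female BALB/c mice, 6−8 weeks old, were anesthetized with pentobarbital and infected retro-orbitally with ~3.8 × 10^8 CFU of exponential-phase Mu50, 12 per group. Treatment started 1 h post-infection: 7 mg/kg ip in sterile water, two doses 24 h apart. At day 5 mice were euthanized and liver homogenates plated on TSA for CFU counts. Groups were compared by two-tailed Mann−Whitney test.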

Staphylococcus aureus [9] = experiment: Antibacterial activity against methicillin-resistant Staphylococcus aureus USA300 LAC infected in BALB/c mouse assessed as mouse survival rate at 7 mg/kg, ip administered as single dose measured after 10 days relative to control; assay type: functional; conditions: 240 h
Summary of the method: (§3)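 Female BALB/c mice, 6−8 weeks old, were anesthetized with pentobarbital and infected retro-orbitally with ~2.35 × 10^8 CFU of exponential-phase USA300 LAC, 15 per group. A single 7 mg/kg ip dose was given 1 h after infection. Deaths were recorded daily to build survival curves.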

[10] = Clearance in CD1 mouse at 5 mg/kg, iv; assay type: ADME, organism-based; conditions: in vivo
Summary of the method: (§4)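 Fasted male CD-1 mice (18−22 g), 5 mg/kg single dose into the tail vein, 6 per group. Blood sampled at 0.25, 0.75, 2, 4, 8 and 24 h and analysed by UPLC-MS/MS. T1/2, AUClast, AUCINF_obs, CL_obs, MRTINF_obs and VSS_obs were calculated for each animal from its time−concentration curve.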

[11] = Volume of distribution at steady state in CD1 mouse at 5 mg/kg, iv; assay type: ADME, organism-based; conditions: in vivo, read-out: Vdss
Summary of the method: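 Fasted male CD-1 mice (18−22 g), 5 mg/kg single dose into the tail vein, 6 per group. T1/2, AUClast, AUCINF_obs, CL_obs, MRTINF_obs and VSS_obs were calculated for each animal from its time−concentration curve.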

Staphylococcus aureus [12] = experiment: Antibacterial activity against methicillin-resistant Staphylococcus aureus USA300 LAC infected in BALB/c mouse assessed as increase in mouse survival rate at 7 mg/kg, ip administered as single dose after 10 days relative to control; assay type: functional, organism-based; summary of the method: as §3
[13] = Half life in CD1 mouse at 5 mg/kg, iv; assay type: ADME, organism-based; conditions: in vivo; summary of the method: as §4
[14] = MRT (infinity) in CD1 mouse at 5 mg/kg, iv; assay type: ADME, organism-based; conditions: in vivo; summary of the method: as §4
[15] = AUC (infinity) in CD1 mouse at 5 mg/kg, iv; assay type: ADME, organism-based; parameters: dose 5 mg/kg, route intravenous, time infinity; conditions: in vivo; summary of the method: as §4
Staphylococcus aureus [16] = experiment: Potency index, ratio of telavancin MIC90 to test compound MIC90 for vancomycin/methicillin-susceptible Staphylococcus aureus Newman […]; assay type: functional
Blood = experiment: Drug uptake in CD1 mouse blood at 5 mg/kg, iv; assay type: ADME, organism-based; conditions: in vivo; summary of the method: as §4
[17] = AUClast in CD1 mouse at 5 mg/kg, iv; assay type: ADME, organism-based; parameters: dose 5 mg/kg, route intravenous, time 0 - last; conditions: in vivo; summary of the method: as §4

Row | SMILES | Activity (HK-2) | MIC (Enterococcus faecium [1]) | MIC90 (Staphylococcus aureus [2]) | MIC (Enterococcus faecium [3]) | MIC (Enterococcus faecium [4]) | MIC (Enterococcus faecium [5]) | Activity (L02) | MIC (Enterococcus faecium [6]) | MIC90 (Staphylococcus aureus [7]) | Activity (Staphylococcus aureus [8]) | survival at 7 mg/kg (Staphylococcus aureus [9]) | clearance [10] | Vd [11] | Activity (Staphylococcus aureus [12]) | half-life [13] | MRT inf [14] | AUC(0-inf) [15] | Ratio (Staphylococcus aureus [16]) | Drug uptake (Blood) | AUC(0-t) [17]
1 | CN[C@H](CC(C)C)C(=O)N[C@H]1C(=O)N[C@@H](CC(N)=O)C(=O)N[C@H]2C(=O)N[C@H]3C(=O)N[C@H](C(=O)N[C@H](C(=O)O)c4cc(O)c(CNCCO[C@@H]5O[C@H](CO)[C@H](O)[C@H](O)[C@H]5O)c(O)c4-c4cc3ccc4O)[C@H](O)c3ccc(c(Cl)c3)Oc3cc2cc(c3O[C@@H]2O[C@H](CO)[C@@H](O)[C@H](O)[C@H]2O[C@H]2C[C@](C)(NCc3ccc(-c4ccc(Cl)cc4)cc3)[C@H](O)[C@H](C)O2)Oc2ccc(cc2Cl)[C@H]1O | Non-Toxic | 16 µg/mL (≈ 8.49 µM) | 0.06 µg/mL (≈ 0.0318 µM) | 4 µg/mL (≈ 2.12 µM) | 2 µg/mL (≈ 1.06 µM) | 4 µg/mL (≈ 2.12 µM) | Non-Toxic | 0.12 µg/mL (≈ 0.0637 µM) | 0.25 µg/mL (≈ 0.133 µM) |  |  |  |  |  |  |  |  |  |  | 
2 | CN[C@H](CC(C)C)C(=O)N[C@H]1C(=O)N[C@@H](CC(N)=O)C(=O)N[C@H]2C(=O)N[C@H]3C(=O)N[C@H](C(=O)N[C@H](C(=O)O)c4cc(O)cc(O)c4-c4cc3ccc4O)[C@H](O)c3ccc(c(Cl)c3)Oc3cc2cc(c3O[C@@H]2O[C@H](CO)[C@@H](O)[C@H](O)[C@H]2O[C@H]2C[C@](C)(N)[C@H](O)[C@H](C)O2)Oc2ccc(cc2Cl)[C@H]1O [VANCOMYCIN] | Toxic | > 128 µg/mL | 2 µg/mL (≈ 1.38 µM) | > 128 µg/mL | > 128 µg/mL | > 128 µg/mL | Toxic | 64 µg/mL (≈ 44.2 µM) | 8 µg/mL (≈ 5.52 µM) | inactive | 6.67% | 68.7 mL/min/kg | 3.08 L/kg |  |  |  |  |  |  | 
3 | CN[C@H](CC(C)C)C(=O)N[C@H]1C(=O)N[C@@H](CC(N)=O)C(=O)N[C@H]2C(=O)N[C@H]3C(=O)N[C@H](C(=O)N[C@H](C(=O)O)c4cc(O)c(CNCCCNC(=O)[C@H](O)[C@@H](O)[C@H](O)[C@H](O)CO)c(O)c4-c4cc3ccc4O)[C@H](O)c3ccc(c(Cl)c3)Oc3cc2cc(c3O[C@@H]2O[C@H](CO)[C@@H](O)[C@H](O)[C@H]2O[C@H]2C[C@](C)(NCc3ccc(-c4ccc(C(F)(F)F)cc4)cc3)[C@H](O)[C@H](C)O2)Oc2ccc(cc2Cl)[C@H]1O |  | 8 µg/mL (≈ 4.11 µM) | 0.06 µg/mL (≈ 0.0308 µM) | 4 µg/mL (≈ 2.05 µM) | 1 µg/mL (≈ 0.513 µM) | 2 µg/mL (≈ 1.03 µM) |  | 0.5 µg/mL (≈ 0.257 µM) | 0.25 µg/mL (≈ 0.128 µM) |  |  | 6.4 mL/min/kg | 1.83 L/kg | Active | 3.72 h | 4.79 h | 13400 ng·h/mL | 8 - 16 | > 1 µg/mL | 10700 ng·h/mL
4 | CN[C@H](CC(C)C)C(=O)N[C@H]1C(=O)N[C@@H](CC(N)=O)C(=O)N[C@H]2C(=O)N[C@H]3C(=O)N[C@H](C(=O)N[C@H](C(=O)O)c4cc(O)c(CNCCO)c(O)c4-c4cc3ccc4O)[C@H](O)c3ccc(c(Cl)c3)Oc3cc2cc(c3O[C@@H]2O[C@H](CO)[C@@H](O)[C@H](O)[C@H]2O[C@H]2C[C@](C)(NCc3ccc(-c4ccc(C(F)(F)F)cc4)cc3)[C@H](O)[C@H](C)O2)Oc2ccc(cc2Cl)[C@H]1O |  | 4 µg/mL (≈ 2.28 µM) | 0.015 µg/mL (≈ 0.00854 µM) | 2 µg/mL (≈ 1.14 µM) | 1 µg/mL (≈ 0.569 µM) | 1 µg/mL (≈ 0.569 µM) |  | ≤ 0.06 µg/mL | 0.12 µg/mL (≈ 0.0683 µM) |  |  |  |  | Active |  |  |  |  |  | 
